Source: ChEMBL document CHEMBL1255368, “Posaconazole against Candida glabrata isolates with various susceptibilities to fluconazole” (2008)
Converted amounts (≈) assume the structure as drawn. The source made the active and inactive calls.

Tests used:
Nakaseomyces glabratus [1] = experiment: Fungistatic activity against Candida glabrata 4370 assessed as 99.9% reduction of int initial fungal load at 0.5 times MIC after 48 hrs using colony count method by time-kill method; assay type: functional, organism-based
Outline: (§1)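 0.5 McFarland suspension from a 48-h plate, diluted 1:10 into MOPS-buffered RPMI 1640 with drug at 0.5× or 8× MIC. Shaken at 35°C; sampled at 0, 2, 4, 8 and 24 h, serially diluted and plated in triplicate on Sabouraud agar for 48 h at 35°C. Detection limit 20 CFU/ml; fungicidal = 99.9% fall from initial inoculum. Each isolate tested at least twice.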

Nakaseomyces glabratus [2] = experiment: (§2) Antifungal activity against 1.04 x 10^8 CFU fluconazole-susceptible Candida glabrata isolate 4293 infected neutropenic CD1 mouse disseminated candidiasis model assessed as reduction in kidney tissue fungal burden at 1 mg/kg/day, ip administered 24 hrs post infection measured 7 days post infection by colony count method; assay type: functional, organism-based
Outline: (§3)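 Neutropenia induced in male CD1 mice (25 g) with cyclophosphamide 200 mg/kg i.p. on days −4, +1 and +4. Mice were infected i.v. via the tail vein (0.2 ml). Drug was given i.p. at […], starting 24 h post-challenge, for 6 consecutive days. Kidney pairs were homogenized on day 7 and plated on Sabouraud dextrose agar for CFU counts. Groups had 7–8 mice.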

Nakaseomyces glabratus [3] = experiment: Antifungal activity against Candida glabrata isolate 4198 after 24 hrs by microdilution method; assay type: functional; details: isolate 4198, 24 h
Outline: (§4)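 CLSI M27-A2 broth microdilution. Final ranges: POS, CAS, AMB 0.0078–8.0 μg/ml; FLC 0.125–64 μg/ml. Incubated at 35°C, read at 24 and 48 h by OD490. MIC for POS, FLC, CAS: first concentration giving 50% lower turbidity than control; for AMB: 90% lower. Run in quintuplicate; C. parapsilosis ATCC 22019 as quality control.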

Nakaseomyces glabratus [4] = experiment: Fungistatic activity against Candida glabrata isolate 4198 assessed as 99.9% reduction of initial fungal load at 0.5 times MIC after 48 hrs using colony count method by time-kill method; assay type: functional, organism-based; outline: as §1
Candida parapsilosis [5] = experiment: Antifungal activity against Candida parapsilosis ATCC 22019 after 24 hrs by microdilution method; assay type: functional; details: Lodderomyces parapsilosis, ATCC 22019, 24 h
Outline: (§5)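 CLSI M27-A2 broth microdilution. Final drug ranges were 0.0078–8.0 μg/ml for POS, CAS and AMB, and 0.125–64 μg/ml for FLC. Plates were incubated at 35°C and read by OD490 at 24 h. The MIC was the first concentration giving 50% turbidity reduction versus control (POS, FLC, CAS) or 90% (AMB). Run in quintuplicate.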

Nakaseomyces glabratus [6] = experiment: Antifungal activity against Candida glabrata isolate 4205 after 24 hrs by microdilution method; assay type: functional; outline: as §4
Nakaseomyces glabratus [7] = experiment: Antifungal activity against Candida glabrata isolate 4370 after 24 hrs by microdilution method; assay type: functional; outline: as §4
Nakaseomyces glabratus [8] = experiment: Fungistatic activity against Candida glabrata isolate 4293 assessed as 99.9% reduction of initial fungal load at 0.5 times MIC after 48 hrs using colony count method by time-kill method; assay type: functional, organism-based; outline: as §1
Nakaseomyces glabratus [9] = experiment: Fungicidal activity against Candida glabrata isolate 4205 assessed as 99.9% reduction of initial fungal load at 8 times MIC […] using colony count method by time-kill method; assay type: functional, organism-based
Outline: (§6)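 Time-kill assay. The inoculum was set to 0.5 McFarland in water and diluted 1:10 into MOPS-buffered RPMI 1640 with drug at 0.5× or 8× MIC, then shaken at 35°C. Samples were taken at 0, 2, 4, 8 and 24 h, serially diluted and plated in triplicate on Sabouraud agar, with 48 h at 35°C. Detection limit was 20 CFU/ml. Fungicidal was defined as a 99.9% drop from the initial inoculum. Each isolate was tested at least twice.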

Nakaseomyces glabratus [10] = experiment: Fungistatic activity against Candida glabrata isolate 4205 assessed as 99.9% reduction of initial fungal load at 0.5 times MIC after 48 hrs using colony count method by time-kill method; assay type: functional, organism-based; outline: as §1
Candida parapsilosis [11] = experiment: Fungistatic activity against Candida parapsilosis ATCC 22019 assessed as 99.9% reduction of int initial fungal load at 0.5 times MIC after 48 hrs using colony count method by time-kill method; assay type: functional, organism-based
Nakaseomyces glabratus [12] = experiment: Antifungal activity against Candida glabrata isolate 4293 after 24 hrs by microdilution method; assay type: functional; outline: as §5
Nakaseomyces glabratus [13] = experiment: Fungicidal activity against Candida glabrata isolate 4198 assessed as 99.9% reduction of initial fungal load at 8 times MIC after 48 hrs using colony count method by time-kill method; assay type: functional, organism-based; details: in the assay text read “after 24 hrs” for “after 48 hrs”; outline: as §6
Nakaseomyces glabratus [14] = experiment: Fungicidal activity against Candida glabrata isolate 4293 assessed as 99.9% reduction of initial fungal load at 8 times MIC […] using colony count method by time-kill method; assay type: functional, organism-based
Nakaseomyces glabratus [15] = experiment: as §2, with “2.44” for “1.04”; assay type: functional, organism-based; outline: as §3
Nakaseomyces glabratus [16] = experiment: as §2, with “against 2.44” for “against 1.04”, “at 15” for “at 1”, “mg/kg/day, po” for “mg/kg/day, ip”; assay type: functional, organism-based
Outline: (§7)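 Male CD1 mice (25 g) made neutropenic with cyclophosphamide 200 mg/kg i.p. on days −4, +1 and +4, then infected i.v. via the lateral tail vein (0.2 ml). Dosing started 24 h post-challenge, once daily for 6 days, 0.2 ml: POS by oral gavage, FLC i.p. On day 7, homogenized kidneys (entire organ) plated on Sabouraud agar; CFU per kidney pair; 7–8 mice per group.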

Nakaseomyces glabratus [17] = experiment: Fungistatic activity against Candida glabrata isolate 4205 assessed as 99.9% reduction of initial fungal load at 8 times MIC after 48 hrs using colony count method by time-kill method; assay type: functional, organism-based
Nakaseomyces glabratus [18] = experiment: Fungistatic activity against Candida glabrata 4370 assessed as 99.9% reduction of int initial fungal load at 8 times MIC after 48 hrs using colony count method by time-kill method; assay type: functional, organism-based; outline: as §1
Nakaseomyces glabratus [19] = experiment: Fungistatic activity against Candida glabrata isolate 4293 assessed as 99.9% reduction of initial fungal load at 8 times MIC after 48 hrs using colony count method by time-kill method; assay type: functional, organism-based; outline: as §1
Candida parapsilosis [20] = experiment: Antifungal activity against Candida parapsilosis ATCC 22019 after 48 hrs by microdilution method; assay type: functional; details: Lodderomyces parapsilosis, ATCC 22019, 48 h; outline: as §4
Nakaseomyces glabratus [21] = experiment: as §2, with “against 2.44” for “against 1.04”, “at 25” for “at 1”; assay type: functional, organism-based; outline: as §7
Nakaseomyces glabratus [22] = experiment: Fungistatic activity against Candida glabrata isolate 4198 assessed as 99.9% reduction of initial fungal load at 8 times MIC after 48 hrs using colony count method by time-kill method; assay type: functional, organism-based; outline: as §1
Nakaseomyces glabratus [23] = experiment: Antifungal activity against Candida glabrata isolate 4205 after 48 hrs by microdilution method; assay type: functional; outline: as §4
Nakaseomyces glabratus [24] = experiment: as §2, with “against” for “against 1.04 x 10^8 CFU”, “isolate 4205” for “isolate 4293”, “at 30” for “at 1”, “mg/kg/day, po” for “mg/kg/day, ip”; assay type: functional, organism-based; outline: as §7
Nakaseomyces glabratus [25] = experiment: as §2, with “at 30” for “at 1”, “mg/kg/day, po” for “mg/kg/day, ip”; assay type: functional, organism-based; outline: as §7
Nakaseomyces glabratus [26] = experiment: Antifungal activity against Candida glabrata isolate 4293 after 48 hrs by microdilution method; assay type: functional; outline: as §4
Nakaseomyces glabratus [27] = experiment: Antifungal activity against fluconazole-resistant Candida glabrata isolate 4198 infected neutropenic CD1 mouse disseminated candidiasis model assessed as reduction in kidney tissue fungal burden at 30 mg/kg/day, po administered 24 hrs post infection measured 7 days post infection by colony count method; assay type: functional, organism-based; outline: as §7
Nakaseomyces glabratus [28] = experiment: Antifungal activity against Candida glabrata isolate 4198 after 48 hrs by microdilution method; assay type: functional; details: isolate 4198, 48 h; outline: as §4
Nakaseomyces glabratus [29] = experiment: Antifungal activity against Candida glabrata isolate 4370 after 48 hrs by microdilution method; assay type: functional; outline: as §4
Candida parapsilosis [30] = experiment: Fungistatic activity against Candida parapsilosis ATCC 22019 assessed as 99.9% reduction of int initial fungal load at 8 times MIC after 48 hrs using colony count method by time-kill method; assay type: functional, organism-based
Nakaseomyces glabratus [31] = experiment: as §2, with “at 25” for “at 1”; assay type: functional, organism-based

Compound | Activity (Nakaseomyces glabratus [1]) | Activity (Nakaseomyces glabratus [2]) | Activity (Nakaseomyces glabratus [4]) | Activity (Nakaseomyces glabratus [8]) | Activity (Nakaseomyces glabratus [9]) | Activity (Nakaseomyces glabratus [10]) | Activity (Candida parapsilosis [11]) | Activity (Nakaseomyces glabratus [13]) | Activity (Nakaseomyces glabratus [14]) | Activity (Nakaseomyces glabratus [15]) | Activity (Nakaseomyces glabratus [17]) | Activity (Nakaseomyces glabratus [18]) | Activity (Nakaseomyces glabratus [19]) | MIC (Candida parapsilosis [20]) | Activity (Nakaseomyces glabratus [21]) | MIC (Nakaseomyces glabratus [23]) | MIC (Nakaseomyces glabratus [26]) | MIC (Nakaseomyces glabratus [28]) | MIC (Nakaseomyces glabratus [29]) | Activity (Candida parapsilosis [30]) | also measured
CC[C@H](C)C[C@H](C)CCCCCCCCC(=O)N[C@H]1C[C@@H](O)[C@@H](NCCN)NC(=O)[C@@H]2[C@@H](O)CCN2C(=O)[C@H]([C@H](O)CCN)NC(=O)[C@H]([C@H](O)[C@@H](O)c2ccc(O)cc2)NC(=O)[C@@H]2C[C@@H](O)CN2C(=O)[C@H]([C@@H](C)O)NC1=O [CASPOFUNGIN] | Active | Active | Active | Active | inactive | Active | Active | inactive | inactive | Active | – | – | – | – | – | – | – | – | – | – | MIC (Nakaseomyces glabratus [3]): 0.25 µg/mL (≈ 0.229 µM); MIC (Candida parapsilosis [5]): 0.25 µg/mL (≈ 0.229 µM); MIC (Nakaseomyces glabratus [6]): 0.25 µg/mL (≈ 0.229 µM); MIC (Nakaseomyces glabratus [7]): 0.125 µg/mL (≈ 0.114 µM); MIC (Nakaseomyces glabratus [12]): ≤ 0.03 µg/mL
CC[C@@H]([C@H](C)O)n1ncn(-c2ccc(N3CCN(c4ccc(OC[C@@H]5CO[C@@](Cn6cncn6)(c6ccc(F)cc6F)C5)cc4)CC3)cc2)c1=O [POSACONAZOLE] | Active | inactive | Active | Active | – | Active | Active | – | – | – | Active | Active | Active | ≤ 0.03 µg/mL | Active | ≤ 0.03 µg/mL | 0.25 µg/mL (≈ 0.357 µM) | 0.5 µg/mL (≈ 0.713 µM) | 0.06 µg/mL (≈ 0.0856 µM) | Active | Activity (Nakaseomyces glabratus [16]): Active; Activity (Nakaseomyces glabratus [22]): Active; Activity (Nakaseomyces glabratus [24]): Active; Activity (Nakaseomyces glabratus [25]): Active; Activity (Nakaseomyces glabratus [27]): Active; Activity (Nakaseomyces glabratus [31]): Active
OC(Cn1cncn1)(Cn1cncn1)c1ccc(F)cc1F [FLUCONAZOLE] | Active | – | Active | Active | – | Active | Active | – | – | Active | Active | Active | Active | 4 µg/mL (≈ 13.1 µM) | Active | 1 µg/mL (≈ 3.27 µM) | 32 µg/mL (≈ 104 µM) | > 64 µg/mL | 16 µg/mL (≈ 52.2 µM) | Active | Activity (Nakaseomyces glabratus [22]): Active; Activity (Nakaseomyces glabratus [24]): Active; Activity (Nakaseomyces glabratus [27]): inactive; Activity (Nakaseomyces glabratus [31]): inactive
C[C@@H]1[C@H](O)[C@@H](C)/C=C/C=C/C=C/C=C/C=C/C=C/C=C/[C@H](O[C@@H]2O[C@H](C)[C@@H](O)[C@H](N)[C@@H]2O)C[C@@H]2O[C@](O)(C[C@@H](O)C[C@@H](O)[C@H](O)CC[C@@H](O)C[C@@H](O)CC(=O)O[C@H]1C)C[C@H](O)[C@H]2C(=O)O [AMPHOTERICIN B] | Active | Active | Active | Active | Active | Active | Active | Active | Active | Active | – | Active | – | 1 µg/mL (≈ 1.08 µM) | – | 0.5 µg/mL (≈ 0.541 µM) | 0.5 µg/mL (≈ 0.541 µM) | 0.5 µg/mL (≈ 0.541 µM) | 1 µg/mL (≈ 1.08 µM) | Active | –
